This note sets out measurements from ChEMBL document CHEMBL3400020, “2'-Hydroxy flavanone derivatives as an inhibitors of pro-inflammatory mediators: Experimental and molecular docking studies” (Bioorg Med Chem Lett, 2015).

SMILES strings stand for the structures.

Series [1] in a line: Cytotoxicity against mouse RAW264.7 cells assessed as cell viability at 50 uM after 24 hrs by MTT assay. Format: cell-based. The note with it: read-out: Activity. The procedure, abridged: (§1)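 RAW 264.7 and J774A.1 cells handled in parallel. Viability was read at 50 µM alongside the LPS-stimulated NO (Griess) assay. Values are from three independent experiments, each run in triplicate.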
In general terms: Tetrazolium dyes change colour on reduction, which living cells bring about.

For series [2], the system named is RAW264.7. Description: Inhibition of IL-1beta production in mouse RAW264.7 cells at 30 uM incubated for 12 hrs by sandwich immunoassay. It is filed as functional. The note with it: RAW264.7, 12 h. The procedure, abridged: (§2)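 In RAW 264.7 and J774A.1 macrophages, TNF-α and IL-1β were quantified. Single-point data are % inhibition at 30 µM; otherwise IC50 in µM. Values are from three separate experiments, each in triplicate.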

Series [3] relates to RAW264.7. Description: Inhibition of TNFalpha production in mouse RAW264.7 cells at 30 uM incubated for 6 hrs by sandwich immunoassay. It is filed as functional. The note with it: RAW264.7, 6 h. The procedure, abridged: as §2
For series [4], the system named is J774.A1. In words: Inhibition of LPS-induced nitric oxide production in mouse J774A.1 cells pre-incubated for 1 hr followed by LPS stimulation for 24 hrs by Griess reagent based assay. It is filed as functional, cell-based. The procedure, abridged:
as §1
For orientation: Nitrite, measured by Griess reagent, commonly stands in for NO production.

Series [5] can be described thus: Cytotoxicity against mouse J774A.1 cells assessed as cell viability at 50 uM after 24 hrs by MTT assay. It is filed as cell-based, J774.A1. The note with it: read-out: Activity. The procedure, abridged: as §1
Series [6] concerns RAW264.7. In words: Inhibition of LPS-induced nitric oxide production in mouse RAW264.7 cells pre-incubated for 1 hr followed by LPS stimulation for 24 hrs by Griess reagent based assay. It is filed as functional, cell-based. The procedure, abridged:
as §1

Series [7] has as its system J774.A1. Description: Inhibition of TNFalpha production in mouse J774A.1 cells at 30 uM incubated for 6 hrs by sandwich immunoassay. It is filed as functional. The following applies: J774.A1, 6 h. The procedure, abridged: as §2
For series [8], the system named is J774.A1. Description: Inhibition of IL-1beta production in mouse J774A.1 cells at 30 uM incubated for 12 hrs by sandwich immunoassay. Format: functional. The following applies: J774.A1, 12 h. The procedure, abridged:
as §2

Series [9] concerns J774.A1. Description: Inhibition of TNFalpha production in mouse J774A.1 cells incubated for 6 hrs by sandwich immunoassay. It is filed as functional, cell-based. The following applies: J774.A1, 6 h. The procedure, abridged: as §2
The subject of series [10] is Rattus norvegicus. Description: Antiinflammatory activity in Sprague-Dawley rat assessed as inhibition of LPS-induced IL-1beta production at 150 umol/kg, po pre-administered at interval of 12 hrs followed by LPS-stimulation 6 hrs after final dose and measured 2 hrs post LPS challenge by ELISA method. Format: functional. A general note: An ELISA detects its analyte on a solid surface through an enzyme-linked reagent.

Series [11] has as its system Rattus norvegicus. In words: Antiinflammatory activity in Sprague-Dawley rat assessed as inhibition of carrageenan-induced paw edema at 150 umol/kg, po administered 1 hr before carrageenan injection and measured 5 hrs post carrageenan challenge.
Series [12] deals with RAW264.7. In words: Inhibition of IL-1beta production in mouse RAW264.7 cells incubated for 12 hrs by sandwich immunoassay. Format: functional, cell-based. The following applies: RAW264.7, 12 h. The procedure, abridged: as §2
Series [13] deals with J774.A1. Description: Inhibition of IL-1beta production in mouse J774A.1 cells incubated for 12 hrs by sandwich immunoassay. Format: functional, cell-based. The following applies: J774.A1, 12 h. The procedure, abridged: as §2
Series [14] deals with Rattus norvegicus. In words: Antiinflammatory activity in Sprague-Dawley rat assessed as inhibition of carrageenan-induced paw edema at 150 umol/kg, po administered 1 hr before carrageenan injection and measured 3 hrs post carrageenan challenge.
Series [15] relates to Rattus norvegicus. In words: Antiinflammatory activity in Sprague-Dawley rat assessed as inhibition of LPS-induced TNFalpha production at 150 umol/kg, po pre-administered at interval of 12 hrs followed by LPS-stimulation 2 hrs after final dose and measured 2 hrs post LPS challenge by ELISA method. It is filed as functional.
In series [16] the test system is RAW264.7. Description: Inhibition of TNFalpha production in mouse RAW264.7 cells incubated for 6 hrs by sandwich immunoassay. The following applies: RAW264.7, 6 h. It is filed as functional, cell-based. The procedure, abridged:
as §2

In the case of `COc1ccccc1C1CC(=O)c2ccccc2O1` (centres undefined), the viability at 24 h, 50 µM in series [1] was 84.3%; in [5], 89.3%. The inhibition at 30 µM in series [2] was determined as 37.3%; in series [3], 37.3%; in [7], 34.5%; in [8], 38.3%. Also, the half-inhibitory concentration (IC50) in series [4] turned out to be 44.5 µM; in series [6], 47.3 µM.

In the case of `O=C1CC(c2ccccc2OCc2cccc(F)c2)Oc2ccccc21` (centres undefined), the IC50 in series [9] came to 20.1 µM; in series [12], 27.4 µM; in series [13], 30.2 µM; in series [4], 13.2 µM; in [6] it was 15.6 µM; in series [16], 19.8 µM. In addition, the viability at 24 h, 50 µM in [1] was 90.3%; in [5], 92.7%. In addition, the inhibition at 30 µM in series [2] amounted to 93.3%; in series [3], 91.6%; in [7], 96.2%; in [8] it was 92.7%. In addition, the inhibition in vivo at 150 µmol/kg in series [10] was found to be 39.2%; in series [11], 39.5%; in [14], 5.2%; in series [15] it was 49.6%.

Regarding `CC(C)Cc1ccc(C(C)C(=O)O)cc1` (centres undefined) [IBUPROFEN], the values for the inhibition in vivo at 150 µmol/kg in [11] and in [14] were 41.4% and 30.5%, respectively.

On to `CC(C)=CCOc1ccccc1C1CC(=O)c2ccccc2O1` (centres undefined), for which the viability at 24 h, 50 µM in [1] was found to be 94.8%; in [5], 92.3%. The inhibition at 30 µM turned out to be 41.8% in series [2], 41.7% in [3], 31.7% in series [7] and 40.3% in series [8]. In addition, the 50% inhibitory concentration (IC50) in [4] is 34.3 µM; in series [6] it was 32.7 µM.

With `CCCOc1ccccc1C1CC(=O)c2ccccc2O1` (centres undefined), the viability at 24 h, 50 µM in [1] came out at 91.7%; in series [5], 93.6%. For the same molecule, the inhibition at 30 µM in series [2] worked out at 45.7%; in [3] it was 46%; in series [7], 44.6%; in series [8], 43.6%. Besides, the half-maximal inhibitory concentration (IC50) came to 44.6 µM in series [4] and 46 µM in series [6].

With `C[C@@H]1C[C@H]2[C@@H]3CCC4=CC(=O)C=C[C@]4(C)[C@@]3(F)[C@@H](O)C[C@]2(C)[C@@]1(O)C(=O)CO` [DEXAMETHASONE], the IC50 in series [9] was 0.4 µM; in series [13], 22 µM; in [16], 0.04 µM. Also, the inhibition in vivo at 150 µmol/kg in series [10] was determined as 62.5%; in [15], 73.4%.

For `COCOc1ccccc1C1CC(=O)c2ccccc2O1` (centres undefined), the figures for the viability at 24 h, 50 µM in series [1] and in [5] were 92.2% and 99.4%, respectively. Besides, the inhibition at 30 µM in [2] amounted to 35.2%; in series [3], 48.6%; in [7] it was 45.2%; in series [8], 33.3%. The 50% inhibitory concentration (IC50) is 35.2 µM in [4] and 32.6 µM in series [6].

As for `CCCCCOc1ccccc1C1CC(=O)c2ccccc2O1` (centres undefined), the viability at 24 h, 50 µM in series [1] was 90.3%; in series [5] it was 92.1%. Moreover, the inhibition at 30 µM in series [2] was determined as 41.3%; in series [3] it was 39.2%; in [7], 39.3%; in [8], 40.1%. Besides, the 50% inhibitory concentration (IC50) in [4] is 39.3 µM; in series [6] it was 39.2 µM.

As for `CC(C)c1ccc(COc2ccccc2C2CC(=O)c3ccccc3O2)cc1` (centres undefined), the IC50 in [9] amounted to 23.2 µM; in [12], 25.1 µM; in series [13], 23.1 µM; in series [4], 28.6 µM; in [6] it was 27.1 µM; in [16] it was 23.7 µM. In addition, the results for the viability at 24 h, 50 µM in series [1] and in series [5] were 92.5% and 99.7%, respectively. Further, the inhibition at 30 µM in series [2] worked out at 91.5%; in [3], 80.6%; in series [7], 78.6%; in [8] it was 91.7%. The inhibition in vivo at 150 µmol/kg amounted to 24.6% in [10], 32.3% in [11], 18% in series [14] and 30.3% in series [15].

As to `O=C1CC(c2ccccc2OCc2ccccc2)Oc2ccccc21` (centres undefined), the half-maximal inhibitory concentration (IC50) came to 22.4 µM in [9]; 25.2 µM in [12]; 24.5 µM in series [13]; 23.2 µM in series [4]; 18.9 µM in series [6]; 20.1 µM in [16]. For the same molecule, the viability at 24 h, 50 µM in series [1] worked out at 91.2%; in [5], 96.5%. Further, the inhibition at 30 µM is 93.2% in [2], 86.1% in [3], 83.1% in [7] and 91.5% in series [8]. Moreover, the inhibition in vivo at 150 µmol/kg in series [10] is 28.4%; in series [11] it was 35.7%; in series [14] it was 9.8%; in [15] it was 32.1%.

For `CC(C)COc1ccccc1C1CC(=O)c2ccccc2O1` (centres undefined), the figures for the viability at 24 h, 50 µM in [1] and in [5] were 83.3% and 84.5%, respectively. Moreover, the inhibition at 30 µM worked out at 30.4% in series [2], 36.7% in series [3], 33.2% in series [7] and 33.5% in series [8]. Moreover, the half-inhibitory concentration (IC50) was 33.2 µM in series [4] and 36.7 µM in [6].

Turning to `CCCCOc1ccccc1C1CC(=O)c2ccccc2O1` (centres undefined), the viability at 24 h, 50 µM in series [1] worked out at 78.3%; in [5], 95.5%. For the same molecule, the inhibition at 30 µM is 19.3% in series [2], 48.7% in [3], 47.7% in [7] and 42.5% in series [8]. Further, the IC50 in series [4] was determined as 47.7 µM; in series [6], 48.7 µM.

Regarding `C=CCOc1ccccc1C1CC(=O)c2ccccc2O1` (centres undefined), the results for the viability at 24 h, 50 µM in series [1] and in series [5] were 89.3% and 84%, respectively. Also, the inhibition at 30 µM in series [2] was 49.3%; in [3], 47.8%; in series [7], 38.6%; in series [8], 47%. The half-inhibitory concentration (IC50) in series [4] is 38.6 µM; in [6] it was 37.8 µM.

Regarding `CC(C)CCOc1ccccc1C1CC(=O)c2ccccc2O1` (centres undefined), the values for the viability at 24 h, 50 µM in [1] and in series [5] were 81.6% and 88.6%, respectively. Further, the inhibition at 30 µM in series [2] was determined as 47.6%; in series [3], 39.2%; in series [7], 42.6%; in [8], 43.6%. In addition, the results for the IC50 in series [4] and in series [6] were 42.6 µM and 39.2 µM, respectively.

For `O=C1CC(c2ccccc2OCc2ccc(F)cc2)Oc2ccccc21` (centres undefined), the 50% inhibitory concentration (IC50) was determined as 18.2 µM in series [9], 25.5 µM in [4], 28.2 µM in series [6] and 17.7 µM in series [16]. The viability at 24 h, 50 µM in series [1] was found to be 95.2%; in [5] it was 91.1%. The inhibition at 30 µM in [2] was found to be 45.2%; in series [3], 92.7%; in [7] it was 94.1%; in [8], 42.1%. The inhibition in vivo at 150 µmol/kg in series [10] is 43.6%; in series [11] it was 50.5%; in [14] it was 18.2%; in [15], 55.4%.

For `CCOc1ccccc1C1CC(=O)c2ccccc2O1` (centres undefined), the viability at 24 h, 50 µM in series [1] is 82.6%; in series [5], 92.7%. Moreover, the inhibition at 30 µM in series [2] stood at 29.6%; in [3], 38.5%; in series [7], 38.8%; in series [8], 27.7%. Besides, the IC50 turned out to be 38.8 µM in series [4] and 38.5 µM in series [6].

A word on the inhibition: it is the share of the control response that was lost under treatment. Read a high inhibition as a strong effect. A word on the IC50: it is the midpoint of a concentration-inhibition curve. A low value points to greater potency in that assay. For orientation: inhibition in vivo means the drop in the measured response relative to a control, in per cent.
